Compounds with a hit are over-represented: about 1.8% of the library has one in this group of screens.
STAT3 inh: reduces IL-6 driven STAT3 reporter signal | U3A cells, IL-6 STAT3-luciferase reporter, luminescence; host cell line lacks STAT1 | inhibition, % at 5.5 µM | hit rate 0.89% among 190,000 | AID 862;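 active = inhibition above the mean inhibition across all screened compounds plus 3 SD, cut at about 44% in these data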;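 note: 0% = DMSO only wells and 100% = 100 µM nifuroxazide control wells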
STAT1 blocker: STAT1 signaling inhibition; AID 920; inhibition, % at 5.5 µM; NIH 3T3 STAT1-luciferase reporter, IFN-gamma, luminescence; hit rate 0.35% among 200,000;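 active = inhibition above a set limit, the mean inhibition across all tested compounds plus 3 SD, cut at about 34% in these data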;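 note: 0% = IFN-gamma with DMSO and 100% = IFN-gamma with 300 µM nifuroxazide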
STAT3 act-1: STAT3 signaling activation; U3A cells, IL-6 STAT3-luciferase reporter, luminescence; 100% = signal with IL-6 EC80 alone; hit rate 0.91% among 190,000; activation (% of control), % at 5.6 µM;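 active = activation above the screen-wide mean of compound activation plus 3 SD, cut at about 130% in these data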;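 note: 0% = background luminescence of wells with medium and substrate only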
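system = STAT3-luciferase reporter U3A cells | reagent = IL-6 stimulus at 33 ng/mL final | timing = 1 h compound pre-exposure, 6 h IL-6 stimulation, 37 °C | measured by = luminescence | evaluation = % activation versus median of IL-6-stimulated wells | control set = IL-6-only wells as 100% reference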
TRAIL sens C8: caspase-8 TRAIL sensitization. NB7+C8 cells + TRAIL, ATPlite viability luminescence. inhibition (viability loss, TRAIL sensitization), % at 10 µM. hit rate 1% among 360,000. AID 624354;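 active = compounds causing at least 50% loss of cell viability in the single-dose screen, relative to plate controls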
PPC-1+TRAIL kill: kills PPC-1 cancer cells in the presence of TRAIL. AID 1443. PPC-1 cells + TRAIL, ATPLite viability luminescence. cell killing (% activity), % at 4 µM or 5 µM. hit rate 0.41% among 220,000;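 active = cell killing above 50% in the first pass at 4 µM, then a duplicate retest at 5 µM averaging 50% or more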;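 note: plate controls were cells with TRAIL plus DMSO for no effect and medium-only wells lacking cells for full effect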
STAT3 act-2: STAT3 activation, confirmation assay; shares compounds with STAT3 act-1; U3A STAT3-luciferase reporter, IL-6 potentiation, luminescence; U3A cells lack STAT1; 100 means same as IL-6 alone; potentiation (% of control), % at 5.7 µM; hit rate 64% among 1,200;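 active = percent activation of the STAT3 luciferase reporter above a set limit taken from the earlier primary screen, cut at about 130% in these data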;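 note: 0% = background signal of medium plus substrate and 100% = median of IL-6 with DMSO wells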
NFkB act STAT3ct: NF-kappaB activation in STAT3 activator counter-screen. hit rate 11% among 1,200. human cells, NF-kappaB reporter activation. activation (% of control), % at 5.7 µM. shares compounds with STAT3 act-1; in the data active = activation above about 120%;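 note: reporter induced by TNF-alpha stimulation; 100% = median of stimulated DMSO wells and 0% = no signal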
STAT1 act: counter-screen for STAT3 activators: STAT1 activation. AID 1318. activation (% of control), % at 5.7 µM. shares compounds with STAT3 act-1. NIH 3T3 STAT1-luciferase reporter, IFN-gamma, luminescence. hit rate 13% among 1,200;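 active = activation above the solvent-only control well mean plus 3 SD, set per screening run, cut at about 120% in these data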;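 note: 100% = IFN-gamma with DMSO median signal so 100% means no change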
* = called active by the depositor; nt = no result given.

SMILES	STAT3 inh	STAT1 blocker	STAT3 act-1	TRAIL sens C8	PPC-1+TRAIL kill	STAT3 act-2	NFkB act STAT3ct	STAT1 act
Fc1ccc(/C=C\c2nccc3c2[nH]c2ccccc23)cc1	-46	-21	138*	17	-4	148*	111	99
Cc1ccccc1SCC(=O)NNC(=O)c1ccccc1O	nt	nt	nt	23	nt	nt	nt	nt
Cc1ccc(C(=O)Nc2cccc(C(=O)N3CCOCC3)c2)cc1	-3	-6	105	3	-17	nt	nt	nt
CN(Cc1ccccc1)c1nc(-c2ccc([N+](=O)[O-])cc2)nc2ccccc12	18	5	94	19	15	nt	nt	nt
O=C(CN1C(=O)/C(=C/c2c(F)cccc2Cl)Oc2ccccc21)NCc1ccco1	-61	8	154*	nt	21	187*	99	96
Cc1cccc(NC(=O)c2ccc3c(c2)OCCO3)n1	nt	nt	nt	38	nt	nt	nt	nt
Cc1ccc(C(C)NC(=O)c2cc3cc(Br)ccc3oc2=N)cc1 (stereo not given)	nt	nt	nt	15	nt	nt	nt	nt
CC[C@@]12C(=O)N(c3cccc(Br)c3)C(=O)N1[C@H](c1cccc(C)c1)[C@@H]1C(=O)N(Cc3ccccc3)C(=O)[C@@H]12	nt	nt	nt	10	nt	nt	nt	nt
O=C(O)CCCC(=O)Nc1ccc(OCc2nc3ccccc3s2)cc1	-36	-17	136*	2	12	126	104	119
O=C(NNc1cccc(Cl)n1)c1ccccc1CC[N+](=O)[O-]	-2	-8	109	4	15	nt	nt	nt
COc1cccc(-c2nc(N3CC(C)CC(C)C3)c3ccccc3n2)c1O (stereo not given)	-37	4	138*	-1	-23	131	106	98
COC(=O)CNC(=O)COC(=O)/C=C/c1ccccc1[N+](=O)[O-]	-35	22	144*	0	14	140*	103	76
CC(C)(C)c1ccc(O)c(O)c1	nt	nt	nt	-19	nt	nt	nt	nt
Cc1cc(N=Nc2c(O)c3ccccc3[nH]c2=O)ccc1N=Nc1ccc(C(=O)N(C)C)cc1	nt	nt	nt	35	20	nt	nt	nt
COc1cc(/C=N/NC(=O)c2ccccc2)ccc1O	3	-22	99	6	32	nt	nt	nt
O=[N+]([O-])c1ccccc1C1Nc2cccc3cccc(c23)N1	-33	11	138*	-6	6	122	122*	99
CC(NC(=O)c1ccc(Cl)c(Cl)c1)c1ccc(-c2ccccc2)cc1 (stereo not given)	nt	nt	nt	-4	16	nt	nt	nt
Oc1[nH]c2ccccc2c1/C=N/N1CCCCC1	-50	-8	145*	13	22	103	100	103
CCC(C)NC(=O)C(NS(=O)(=O)c1cccc2nsnc12)c1ccccc1 (stereo not given)	-39	1	139*	7	-5	96	115	117
O=C(NC(=S)Nc1nc2c(ccc3ccccc32)s1)c1cccs1	-47	0	140*	8	0	142*	100	80
COC(=O)NNC(=O)c1ccccc1OC	-60	-2	148*	-21	28	166*	114	107
NC(c1ccccc1)c1cccs1 (stereo not given)	nt	nt	nt	-10	nt	nt	nt	nt
CC(C)C1N=C(c2ccc3c(c2)OCO3)CC(c2ccccc2O)N1 (stereo not given)	-37	12	138*	-4	2	126	108	90
Cc1cccc(CCNC(=O)C2CCCN(c3cnccn3)C2)c1 (stereo not given)	nt	nt	nt	11	nt	nt	nt	nt
N/C(=N\OC(=O)c1cccc2ccccc12)c1ccc(Br)cc1	-46	3	139*	2	34	135*	107	106
COc1ccc(-c2cc(N3C(=O)Nc4ccccc4N3O)n[nH]2)cc1	0	-1	99	6	-11	nt	nt	nt
COc1ccc(CNc2ccc3cn[nH]c3c2)c(OC)c1OC	-53	11	144*	-4	8	129	95	93
